According to ChEMBL document CHEMBL4513216, “Probing the Open Global Health Chemical Diversity Library for Multistage-Active Starting Points for Next-Generation Antimalarials” (ACS Infect Dis, 2020):

assay: Toxicity liver stage against HepG2, at 10uM; type: cell-based; design: test concentration 10 uM, cell line HepG2-A16-CD81EGFP; conditions: human, HepG2-A16-CD81EGFP cells; read-out: INHIBITION
In short: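 Uninfected HepG2-A16-CD81EGFP cells, 3 × 10^3 per well, 1536-well, plated on prespotted compound at 10 μM final, parasite-free screening media added to match infected plates; puromycin 10 μM positive, DMSO 0.5% negative; run in parallel with 48 h PbLuc assay at 37 °C, 5% CO2; viability by CellTiter-Glo luminescence, normalized to controls.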

| SMILES | cytotoxicity at 10 µM |
| --- | --- |
| c1cc(-c2nnc([C@H]3CCN(C4CCOCC4)C3)o2)ccn1 | -61.3% |
| COc1ccccc1CNC(=O)COc1c(C)n(C)ccc1=O | -41.4% |
| COc1ccc(CNc2c(N3CCN(C(C)=O)CC3)c(=O)c2=O)cc1 | -2.36% |
| Cc1cnc2c(c1NCc1cccs1)c(=O)n(C)c(=O)n2C | 0.319% |
| COCCCNC(=O)Cc1cc(-c2ccc(Cl)cc2)on1 | -21.4% |
| O=C1CC(NS(=O)(=O)c2ccc(Br)cc2)CN1 (stereo unspecified) | -0.154% |
| O=C(NCCNc1cc(N2CCCC2)cnn1)Nc1ccccc1F | -0.367% |
| COC[C@@H]1CN(C)C(=O)[C@@H]2CCN(Cc3ccco3)CC[C@H]12 | -6.13% |
| COCCN1CCc2ncc(CNc3cc(N(C)C)ncn3)n2CC1 | -1.95% |
| c1cnn(Cc2nnc3n2CCCN(c2nccs2)C3)c1 | 9.37% |
| CC(C)CN1C(=O)CO[C@@H]2CN(C(=O)CC(F)(F)F)C[C@H]21 | -1.74% |
| Cc1cccc(C(=O)N2CCO[C@H]3[C@H](OCCN(C)C)CC[C@@H]32)n1 | 3.31% |
| CC(C)NC(=O)C1CN(C(=O)Cc2ccccc2)CC12CCOCC2 (stereo unspecified) | 5.31% |
| COC(=O)C1CCN(C(=O)c2cc(Br)ccc2-n2cnnn2)CC1 | 4.67% |
| CC(C)CN1C(=O)CC(N2CCN(c3ccc(F)cc3)CC2)C1=O (stereo unspecified) | 6.56% |
| O=C(CC1Cn2ncnc2NC1=O)Nc1cccc(C(F)(F)F)c1 (stereo unspecified) | 6.17% |
| CCOc1ccc(N2CCCN=C2NC(=O)c2cccc(C)c2)cc1 | 1.61% |
| O=C(c1ccc(Cn2cc(Br)cn2)cc1)N1CCCC1 | -7.86% |
| O=C(Cc1cccs1)NCc1ccnc(C2CCCOC2)n1 (stereo unspecified) | 1.2% |
| c1cc2cc[nH]c2c(CC2CN(Cc3cscn3)C2)n1 | 13.8% |
| COc1ccc(C2Nc3ccccc3C3=NCCCN32)cc1OC (stereo unspecified) | 6.05% |
| CC1(C(=O)NCCc2ccc(F)cc2)CCOCC1 | 5.42% |
| O=C(c1ccc(Cl)cc1)N1CCn2c(nn(-c3cccc(Cl)c3)c2=O)C1 | 5.84% |

| SMILES | cytotoxicity at 10 µM |
| --- | --- |
| CN(C(=O)CSc1ncc[nH]1)C1CC1 | 7.97% |
| Cc1cc(N2CCCC(c3nncn3C3CC3)C2)ncn1 (stereo unspecified) | -6.48% |
| COc1cccc(C(CO)NC(=O)Cc2cccc(C)c2)c1 (stereo unspecified) | 4.53% |
| COc1ccc(Cc2noc(C3=NN(C)C(=O)CC3)n2)cc1OC | 13.3% |
| O=C(NCC1CCN(CCc2ccccc2)C1)NCC1(O)CCC1 (stereo unspecified) | -0.128% |
| O=S(=O)(NCCc1ccccc1F)N1CCOCC1 | -1.7% |
| c1cnn(C2CN(c3nc(-c4ccncc4)nc4c3CCC4)C2)c1 | -43% |
| COCC1CN(c2ccc(Cl)cc2C#N)CCO1 (stereo unspecified) | 11.1% |
| CCC(CCNCc1cnc(C2CCC2)s1)N1CCCC1=O (stereo unspecified) | -3.13% |
| O=C(NCc1nc(C2CC2)no1)N1CCOC(c2cccc(F)c2)C1 (stereo unspecified) | -44.6% |
| Cc1cc(CNC(=O)N2CCN(c3ccc(Cl)cn3)CC2)c(C)o1 | 13.9% |
| Cc1nc(CNC(=O)N2CCN(c3ccc(Cl)cn3)CC2)sc1C | 3.92% |
| CNC(=O)c1cccc(NC(=O)c2ccnc(N(C)C)c2)c1C | 4.9% |
| Cc1nn(C)c(Cl)c1C1CCCN1C(=O)c1ccc(N(C)C)nn1 (stereo unspecified) | -9.01% |
| COC(C(=O)N1CCN(Cc2noc(C)n2)CC1)c1ccccc1 (stereo unspecified) | -1.8% |
| Cc1cc(S(=O)(=O)N2CCCc3cc(Br)ccc32)sc1C(=O)O | 2.91% |
| CCCN(CCS(C)(=O)=O)C1CCc2ccccc2C1 (stereo unspecified) | -5.08% |
| CCN(CC)C(CNS(=O)(=O)c1ccc(C(N)=O)cc1)c1ccco1 (stereo unspecified) | -8.64% |
| Cc1sc2nc(C(F)(F)F)nc(N3CCCN(C)CC3)c2c1C | -26.8% |
| CN(Cc1cc(=O)c(O)co1)C1CCN(c2ccc(F)cc2)CC1 | -3.73% |
| COc1cc(CNc2cc(-c3nncn3C)ccn2)cc(OC)c1OC | -3.78% |
| Cc1ccc(S(=O)(=O)n2ccc(C(=O)NCC(F)(F)F)c2)cc1 | -4.78% |
| Cc1nnc2n1CCN(C(=O)c1cnc(C3CC3)s1)C2 | -5.19% |

| SMILES | cytotoxicity at 10 µM |
| --- | --- |
| CSCC(CCO)NC(=O)c1cccc(C)c1Cl (stereo unspecified) | 16.8% |
| CC(C)c1nnc(NC(=O)CCc2cc(F)ccc2F)[nH]1 | -16.9% |
| CCc1ccsc1C(=O)N1CCS(=O)(=O)CC1 | 5.36% |
| CSc1[nH]c(=O)c(C(=O)N2CCCC2c2cccs2)cc1C#N (stereo unspecified) | -3.49% |
| COc1ccc(NC(C)c2nnnn2-c2ccccc2)cc1F (stereo unspecified) | 12.1% |
| CCNc1nc(C(=O)N(C)Cc2nc(CC)no2)cs1 | -6.56% |
| Cc1cc2n(n1)CC(CNCCc1cnn(C)c1)CN2 (stereo unspecified) | 5.27% |
| Cc1cc(C)cc(C(C)NC(=O)c2ccc(CS(C)(=O)=O)o2)c1 (stereo unspecified) | 2.49% |
| CCNC(=O)CNS(=O)(=O)c1cc(Br)ccc1F | -55.4% |
| CC(C)NC(=O)CC(C)NCc1ccc(F)cc1Cl (stereo unspecified) | -40.7% |
| O=C(O)c1ccc(S(=O)(=O)Nc2ccccc2CC(F)(F)F)c(F)c1 | 6.02% |
| COc1cccc(CN(C)C(=O)CN2CC(n3nc(C)cc3C)C2)c1 | -1.38% |
| COCC1CN(CCc2ccc(OC)c(OC)c2)Cc2c1cnn2C (stereo unspecified) | -105% |
| CN(C)C(=O)CN1CCC2(CCCN(Cc3ccoc3)C2)C1=O (stereo unspecified) | -103% |
| CCCSc1ncc(-c2nccn2CCC(N)=O)cn1 | -10.4% |
| O=C(NCC1CCN(Cc2cc3ccccc3[nH]2)C1)C1CCCCC1 (stereo unspecified) | 9.81% |
| Cc1cc(=O)c2ccccc2n1CC1CCN(C(C)C)C1 (stereo unspecified) | 4.64% |
| COc1coc(CN2CCCC3(CCC(=O)N(C4CC4)C3)C2)cc1=O (stereo unspecified) | -39.9% |
| Cc1ccc(-c2cn[nH]c2C2CCCN(c3cnccn3)C2)cc1 (stereo unspecified) | 73.6% |
| CN1[C@H](CO)C[C@H](CNCc2ccc(Cl)c(F)c2)[C@@H]1c1ccccc1F | -8.39% |
| CCOC(=O)CCNC(=O)N1CCOC(Cc2cccc(OC)c2)C1 (stereo unspecified) | -1.13% |
| CC(NC(=O)c1ccc(=O)n(C)c1)c1ccccc1-n1cccn1 (stereo unspecified) | 2.68% |
| OCCC1CN(c2ncnc3[nH]cnc23)CCN1Cc1cccs1 (stereo unspecified) | 12.8% |

| SMILES | cytotoxicity at 10 µM |
| --- | --- |
| CSc1nccc(N2CCC(NCCN3CCOCC3)CC2)n1 | -49.5% |
| CCN(Cc1ccncc1)c1cc(C2CCCNC2)nc(C)n1 (stereo unspecified) | -5.21% |
| CNc1ncccc1CN1CCN2CCN(C)CC2C1 (stereo unspecified) | -2.46% |
| COc1nccnc1N1CCC(C(=O)O)(n2ccc(C(C)(C)C)n2)CC1 | -4.05% |
| CC1CCCN(CCCNC(=O)c2ccc(N(C)S(C)(=O)=O)cc2Cl)C1 (stereo unspecified) | -2.28% |
| O=C(CCCn1cncn1)N1CCC2(CC1)[C@H](O)C[C@@H]2OCCO | 5.3% |
| COc1ccc(C(=O)N2CCOC3(CNCCOC3)C2)c(OC)n1 (stereo unspecified) | -8.2% |
| O=C(Cn1c(=O)n(Cc2ccco2)c2ncccc21)NC1CCCCC1 | 4.73% |
| Cc1nccn1-c1cccc(C2CCCN(C(=O)c3cc[nH]n3)C2)n1 (stereo unspecified) | 0.481% |
| COc1ccc(CNC(=O)NC(C)(C(=O)O)c2ccco2)cc1F (stereo unspecified) | 0.808% |
| CCc1nnsc1C(=O)N1CCCC(n2ccnc2C(C)C)C1 (stereo unspecified) | -16% |
| Cc1cnn(C2CCCN(C(=O)Cc3c(C)nn(C)c3C)C2)c1 (stereo unspecified) | -6.71% |
| NC(=O)c1ccc(C(=O)N2CCCCC2Cn2cccn2)s1 (stereo unspecified) | 0.977% |
| CCOCCN1CCN(Cc2nc(CC(C)C)no2)CC1 | -13% |
| CC(Cn1cccn1)NC(=O)NCc1ccc(OC2CCCC2)nc1 (stereo unspecified) | -12.9% |
| CN1CCCc2cc(CNC(=O)c3cc[n+]([O-])cc3)ccc21 | -1.11% |
| Cc1nc(CN(C)C2CCN(CCn3cc(C#N)cn3)C2)no1 (stereo unspecified) | -3.82% |
| Cc1nc(C2CCCN(C(=O)CCCn3cccn3)C2)no1 (stereo unspecified) | -3.84% |
| Cc1nc(COc2cccc(C#N)c2)no1 | -0.513% |
| O=C(NCCc1ccc(Cl)s1)NCc1nnc2n1CCC2 | -7.15% |
| O=C(CN1CC(n2cccn2)C1)NCCCc1ccccc1 | -9.51% |
| CCN(CC)C(=O)CN(C)C1CCc2ccccc21 (stereo unspecified) | -5.1% |
| COC(=O)c1ccc(N2CCN(C(=O)c3cc(C)on3)C(C)C2)cc1 (stereo unspecified) | -7.85% |

| SMILES | cytotoxicity at 10 µM |
| --- | --- |
| c1cnn(CCNCc2nnc(C3CC3)o2)c1 | -10.5% |
| COc1ccc(C2=CCN(C(=O)CN(C)Cc3ccoc3)CC2)cc1 | -4.87% |
| Cc1nc(C)n(CC2CCCN(CCc3ccccn3)C2)n1 (stereo unspecified) | -1.59% |
| CC(C)COCC(NC(=O)c1cc[nH]n1)c1ccco1 (stereo unspecified) | -4.72% |
| CC(C)NC(=O)[C@@H]1C[C@@H]2CCN(Cc3ccoc3)C[C@H]2O1 | -109% |
| Cc1ccc(N2CC[C@H]3CO[C@H](CN(C)Cc4ccco4)[C@H]3C2)nn1 | 8.35% |
| Cc1ccc(N2CCC3(CCCN(C(=O)c4cccnc4)C3)C2)nn1 (stereo unspecified) | 2.21% |
| O=C(CO[C@@H]1CC[C@H]2[C@H]1OCCN2Cc1ccccn1)N1CCCC1 | -3.98% |
| COCCN1CC[C@H]2CN(c3cc(OC)ncn3)C[C@@H]2C1=O | 10.3% |
| COCCN1CCOCC12CCN(c1nccs1)CC2 | -102% |
| O=C(O)CN1CCC(F)(F)C2(CCN(c3ccccc3)C2)C1 (stereo unspecified) | 10.7% |
| c1cncc(COCc2nnc3n2CCN(Cc2ccco2)C3)c1 | -4.04% |
| COCCN1CCN(c2cccc(C)n2)Cc2ccc(C)nc21 | -106% |
| c1cncc(C2CC3(CCN(c4cnccn4)CC3)c3ccccc32)c1 (stereo unspecified) | 11.2% |
| O=C(N1CCCC1)N1CCC[C@]2(C[C@@H](OCc3ccncc3)CO2)C1 | 7.19% |
| CC(C)Nc1ncnc2c1CCN(C(=O)c1ccncc1F)CC2 | 4.76% |
| CN(C)CCN1C[C@@H]2CN(c3ccccc3)C[C@@H]2C1=O | -94% |
| CN(C)CC(=O)N1CCC2(CC(=O)N(c3cccc(C#N)c3)C2)C1 (stereo unspecified) | 3.37% |
| COCC1CN(S(=O)(=O)Cc2ccccc2)Cc2c1cnn2C (stereo unspecified) | -3.61% |
